Marks after values point to notes of the source that are not given here.
Experiments:
[1] = Serum insulin analogue concentrations after subcutaneous bolus; assay type: in vivo, human; details: n = 30; for Time to fraction of total insulin AUC (10%) / Time to fraction of total insulin AUC (20%) / Tmax (time to peak insulin concentration) / Insulin AUC0–1 h/AUC0–6 h, geometric mean / Insulin AUC0–2 h/AUC0–6 h, arithmetic mean (value in brackets) / Insulin AUC0–2 h/AUC0–6 h, geometric mean / Insulin AUC0–4 h/AUC0–6 h, arithmetic mean (value in brackets) / Insulin AUC0–4 h/AUC0–6 h, geometric mean: 0.2 U/kg s.c. before standardized meal, obese T2DM; for Time to fraction of total insulin AUC (10%) / Time to fraction of total insulin AUC (20%) / Tmax (time to peak insulin concentration): median; for Insulin AUC0–1 h/AUC0–6 h, geometric mean / Insulin AUC0–2 h/AUC0–6 h, arithmetic mean (value in brackets) / Insulin AUC0–2 h/AUC0–6 h, geometric mean / Insulin AUC0–4 h/AUC0–6 h, arithmetic mean (value in brackets) / Insulin AUC0–4 h/AUC0–6 h, geometric mean: serum analogue
In short: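 Same crossover and 0.2 U/kg s.c. premeal dosing in obese T2DM (n = 30). Serum test insulin analogue was measured by an analogue-specific kit at a central laboratory over 6 h. Non-compartmental analysis gave Cmax, Tmax and linear-trapezoidal AUC fractions. Ratios with 90% CI used ANOVA on ln-transformed data; times used Hodges–Lehmann 90% CI for median differences.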

[2] = tested on: obese subjects with type 2 diabetes; test: Postprandial plasma glucose after a standardized test meal; assay type: in vivo, human; details: n = 30; for Time to 10% of total glucose AUC / Time to 20% of total glucose AUC / Time to ΔGLUmax: 0.2 U/kg s.c. before standardized meal, obese T2DM, median
In short: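 Same crossover, fasting, 0.2 U/kg s.c. premeal dosing and standardized 692-kcal meal. Plasma glucose was sampled at −20, −10 and 0 min, every 10 min to 2 h, then every 15 min to 6 h. AUCs used the linear trapezoidal rule; incremental AUCs and GLUmax used ANOVA (subject, treatment, sequence, period). Ratio 90% CIs used Fieller's theorem on untransformed data; times used Wilcoxon with Hodges–Lehmann 90% CI.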

NEFA = test: Non-esterified fatty acid; assay type: in vivo, human; details: for Mean NEFA concentration after subsequent increase / Time of lowest mean NEFA concentration: 0.2 U/kg s.c. before standardized meal; for Mean NEFA concentration after subsequent increase: after the nadir, within 6-h period; for Time of lowest mean NEFA concentration / Mean NEFA concentration at start (before decrease): obese T2DM; for Mean NEFA concentration at start (before decrease): baseline
In short: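 Obese T2DM adults (n = 30) fasted 12 h with oral agents withheld. In a randomized two-way crossover with a 7-day washout, they received 0.2 U/kg s.c. of test insulin analogue within 2 min before a 692-kcal meal (54% carbohydrate, 17% protein, 28% lipid) eaten within 30 min. Plasma NEFA was sampled from −20 min to 6 h by validated kit; mean profiles.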

[3] = tested on: obese subjects with type 2 diabetes; test: Hypoglycaemia and adverse events; assay type: in vivo, human; details: for Severe hypoglycaemia / Subjects with hypoglycaemia with blood glucose below 56 mg/dl / Subjects with an episode of hypoglycaemia 3–6 h after insulin administration: 0.2 U/kg s.c.; for Subjects with an episode of hypoglycaemia 3–6 h after insulin administration: blood glucose <70 mg/dl
[4] = subcutaneously injected; cited from earlier work
[5] = point estimate (90% CI), Hodges and Lehmann method
[6] = point estimate (90% CI), ln-transformed data
[7] = point estimate (90% CI), Fieller's Theorem, untransformed data

Substance	Time to fraction of total insulin AUC (10%) [1]	Time to fraction of total insulin AUC (20%) [1]	Tmax (time to peak insulin concentration) [1]	Insulin AUC0–1 h/AUC0–6 h, geometric mean [1] [%]	Insulin AUC0–2 h/AUC0–6 h, arithmetic mean (value in brackets) [1] [%]	Insulin AUC0–2 h/AUC0–6 h, geometric mean [1] [%]	Insulin AUC0–4 h/AUC0–6 h, arithmetic mean (value in brackets) [1] [%]	Insulin AUC0–4 h/AUC0–6 h, geometric mean [1] [%]	Time to 10% of total glucose AUC [2]	Time to 20% of total glucose AUC [2]	Time to ΔGLUmax [2]	Mean NEFA concentration after subsequent increase (NEFA) [mmol/L]	Time of lowest mean NEFA concentration (NEFA) [min]	Mean NEFA concentration at start (before decrease) (NEFA) [mmol/L]	Severe hypoglycaemia [3]	Subjects with hypoglycaemia with blood glucose below 56 mg/dl [3]	Subjects with an episode of hypoglycaemia 3–6 h after insulin administration [3] [subjects]	other results
insulin aspart	60.5 ^† min	91.0 ^† min	93.0 ^† min	11	3.6	35	4.3	77	40.0 ^† min	65.0 ^† min	59.5 ^† min	0.31	120	0.51	no cases of severe hypoglycaemia requiring intervention	eight	15	Time of the remaining hypoglycaemia episodes after administration ([3]; episodes outside 3–6 h, one value per episode): 60 min
insulin glulisine	60.0 ^† min	90.0 ^† min	120.0 ^† min	14	3.6	36	4.3	78	40.0 ^† min	67.5 ^† min	60.0 ^† min	0.32	180	0.50	no cases of severe hypoglycaemia requiring intervention	Five	10	Tmax, median difference glulisine vs aspart [1, 5]: 17 min; Insulin AUC0–1 h/AUC0–6 h, mean ratio glulisine/aspart [1, 6]: 127% (106–152); Insulin AUC0–2 h/AUC0–6 h, mean ratio glulisine/aspart [1, 6]: 103% (95–110); Insulin AUC0–4 h/AUC0–6 h, mean ratio glulisine/aspart [1, 6]: 101% (99–103); GLUmax, mean ratio glulisine/aspart [2, 7]: 94% (90–99); Glucose AUC0–1 h, mean ratio glulisine/aspart [2, 7]: 94% (90–99); Glucose AUC0–1 h/AUC0–6 h, mean ratio glulisine/aspart [2, 7]: 95% (92–99); Glucose AUC0–2 h/AUC0–6 h, mean ratio glulisine/aspart [2, 7]: 96% (94–99); Glucose AUC0–4 h/AUC0–6 h, mean ratio glulisine/aspart [2, 7]: 99% (97–100); Glucose AUC0–6 h, mean ratio glulisine/aspart [2, 7]: 98% (95–104); ΔGLUmax, mean ratio glulisine/aspart [2, 7]: 81% (70–100); Time to 10% of total glucose AUC, median difference glulisine vs aspart [2, 5]: -2 min; Time to 20% of total glucose AUC, median difference glulisine vs aspart [2, 5]: 0 (−4 to 3) min; Time to ΔGLUmax, median difference glulisine vs aspart [2, 5]: -5 min; GLUmax, mean difference glulisine vs aspart ([2]; point estimate (90% CI), analysis of variance, untransformed data): -11 mg/dL
regular human insulin [RHI]																		Duration of action [4]: > 8 h; Time of peak effect after dosing [4]: 3 h

— paper PMC3132447 (Diabetes, Obesity & Metabolism, 2011)
